An excerpt weighted towards active compounds, which were near 4.1% of everything screened.
CHOP UPR activ = activators of apoptotic arm of unfolded protein response (CHOP) | CHO-CHOP luciferase reporter, UPR activation, luminescence; percent of tunicamycin response over DMSO baseline | activation, % at 10 µM | 330,000 compounds, 0.34% hits | AID 449763;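 active means at 10 µM dose, activation of 40% or more, normalized to positive control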;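 further: 100% = tunicamycin at 10 µg/mL and 0% = DMSO alone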
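Dosing – one dose, 10 µM in 0.5% DMSO · System – CHO-CHOP cells, stable luciferase reporter of PERK-eIF2a-CHOP signalling · Input – 500 cells/well · Control set – tunicamycin 10 µg/mL final as positive, DMSO-only wells as negative · Timing – 6 h compound treatment, 37 °C · Measure – % activation vs tunicamycin · Technique – luminescence read with Steady-Glo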
UPR XBP1 act = adaptive UPR (XBP1) activation; CHO-XBP1 luciferase reporter, IRE1-XBP1 UPR activation, luminescence; percent of tunicamycin response, DMSO as zero; activation, % at 20 µM; 330,000 compounds, 0.33% hits; AID 463104;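 active means versus positive control, 20 µM dose yields 30% or more activation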;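 further: 100% = tunicamycin at 10 µg/mL and 0% = DMSO only wells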
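assay system = CHO-XBP1 luciferase reporter cells | amount = 1000 cells/well | buffer or medium = F12 plus 10% FBS | compound dosing = single point, 20 µM final compound, 1% DMSO | incubation = 16-18 h cell attachment at 37 °C, then 6 h compound exposure | detection = Steady-Glo luminescence read | controls = tunicamycin 10 µg/mL and vehicle-only wells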
UBC13 polyUb = inhibitors of human UBC13 polyubiquitin chain formation; P61088; TR-FRET; inhibition, % at 20 µM; 330,000 compounds, 0.47% hits; AID 485273; in the data active means inhibition above about 45%, passing the limit was not always enough
Apaf-1 inh = human Apaf-1 inhibition; reconstituted apoptosome caspase-3 activity, DEVD-Rh110 fluorescence; O14727; 330,000 compounds, 0.71% hits; inhibition, % at 20 µM; active means inhibition of at least 40% at 20 µM;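 further: plate controls were DMSO wells for no effect and DEVD-CHO caspase inhibitor wells for full effect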
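Material: reconstituted apoptosome with Apaf-1, cytochrome c, caspase-9, procaspase-3, dATP / Buffer or medium: pH 7.5 Hepes buffer with CHAPS, BSA, DTT / Also added: cytochrome c with DEVD-Rh110 / Schedule: compound with Apaf-1, dATP, procaspase-3 30 min, then 50 min reaction, room temperature / Technique: rhodamine 110 fluorescence at Ex 480/Em 540 nm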
Mdm2-MdmX inh = inhibitors of human Mdm2/MdmX interaction; 330,000 compounds, 3% hits; inhibition, % at 8 µM; SaOS-2 split-luciferase Mdm2/MdmX complementation, luminescence;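 active means inhibition of at least 50% at 8 µM in the primary screen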
Target sequence (O15151 whole entry, looked up): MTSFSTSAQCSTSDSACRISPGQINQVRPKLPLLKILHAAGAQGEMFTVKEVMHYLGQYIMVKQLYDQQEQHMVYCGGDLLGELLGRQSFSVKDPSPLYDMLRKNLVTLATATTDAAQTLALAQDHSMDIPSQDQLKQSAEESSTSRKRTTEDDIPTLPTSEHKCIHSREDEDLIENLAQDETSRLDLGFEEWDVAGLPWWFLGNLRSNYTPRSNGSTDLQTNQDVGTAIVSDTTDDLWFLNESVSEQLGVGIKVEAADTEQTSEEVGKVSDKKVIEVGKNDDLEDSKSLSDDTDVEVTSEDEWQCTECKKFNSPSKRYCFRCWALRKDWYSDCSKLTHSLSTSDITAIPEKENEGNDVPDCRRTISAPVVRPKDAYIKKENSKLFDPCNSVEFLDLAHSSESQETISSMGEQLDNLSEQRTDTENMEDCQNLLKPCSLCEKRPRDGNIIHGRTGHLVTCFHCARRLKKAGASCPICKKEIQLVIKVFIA
Target sequence (Q00987 whole entry, looked up): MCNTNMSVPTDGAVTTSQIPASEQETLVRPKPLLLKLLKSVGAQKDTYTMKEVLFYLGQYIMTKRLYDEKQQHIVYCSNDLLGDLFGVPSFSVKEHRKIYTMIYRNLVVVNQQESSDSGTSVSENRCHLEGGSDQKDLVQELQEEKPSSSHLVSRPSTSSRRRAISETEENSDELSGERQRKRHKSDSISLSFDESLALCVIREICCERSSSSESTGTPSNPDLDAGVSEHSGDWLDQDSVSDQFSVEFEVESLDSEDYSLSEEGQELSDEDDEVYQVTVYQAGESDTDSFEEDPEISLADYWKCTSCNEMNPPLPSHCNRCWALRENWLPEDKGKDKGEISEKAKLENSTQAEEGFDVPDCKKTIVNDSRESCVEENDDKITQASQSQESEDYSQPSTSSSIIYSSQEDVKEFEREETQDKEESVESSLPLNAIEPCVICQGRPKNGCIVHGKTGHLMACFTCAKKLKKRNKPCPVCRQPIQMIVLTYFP
Mdm2 MdmX conf = confirmation of human Mdm2/MdmX interaction inhibitors; shares compounds with Mdm2-MdmX inh; Mdm2-MdmX binding, luminescent assay; inhibition, % at 8 µM; 10,000 compounds, 55% hits; AID 489028; in the data active means inhibition above about 40%
FLuc counter = counter-screen for Mdm2/MdmX inhibitors: full-length luciferase; shares compounds with Mdm2-MdmX inh; SaOS-2 full-length luciferase counterscreen, luminescence; inhibition, % at 8 µM; 6,200 compounds, 77% hits; AID 504607;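 active means mean inhibition at 8 µM reaching about 37%, which flags the compound as non-specific, limit read from the data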;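 further: p53-null SaOS-2 cells with luciferase driven by a doxycycline-inducible promoter; compound on cells about two nights before reading with doxycycline added after day one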
* hit, by the source's call; · = not tested or not shown.

SMILES | CHOP UPR activ | UPR XBP1 act | UBC13 polyUb | Apaf-1 inh | Mdm2-MdmX inh | Mdm2 MdmX conf | FLuc counter
C[C@@]12CCC=C[C@H]1[C@H](c1ccc3ccccc3c1)N(Cc1ccccc1)C2=O | -1 | 0 | 8 | 24 | 43 | · | ·
Nc1[nH]n2c(=O)cc(-c3ccccc3)nc2c1N=Nc1ccccc1 | 19 | 1 | -85 | 34 | 58* | 47* | 43*
COc1ccc(NC(=O)/C(Cl)=C(/Cl)S(=O)Cc2ccccc2Cl)cn1 (configuration not stated) | -11 | -7 | -4 | 11 | 98* | 100* | 2
C=CCn1c(SCC(=O)Nc2ccc(F)cc2F)nc2c([nH]c3ccccc32)c1=O | 1 | -2 | -7 | -13 | 65* | 52* | 27
O=C(c1cccc(N2CCNC2=O)c1)N1CCCC(Nc2cccc(F)c2)C1 (configuration not stated) | 1 | -7 | -1 | 13 | 24 | · | ·
COc1cc(/C=C/C(=O)c2ccc(NS(=O)(=O)c3ccc(C)cc3)cc2)ccc1OC(F)F | 15 | -3 | -2 | 4 | 92* | 42* | 62*
OC(COc1ccc(CNCCc2ccccc2F)cc1)CN1CCCCC1 (configuration not stated) | 3 | 4 | 7 | 14 | 55* | 40* | 54*
CCOC(=O)C(C)Oc1cccc2c(=O)n(CC(=O)NCCc3ccccc3)ccc12 (configuration not stated) | 1 | -1 | -4 | -1 | 1 | · | ·
O=C(N/N=C/c1ccccc1)C(=O)N/N=C/c1ccccc1 | 0 | -1 | 0 | -7 | 29 | · | ·
O=C(COC(=O)CNC(=O)C1CCCCC1)NCc1ccc(Cl)cc1 | 1 | -2 | -7 | 16 | -22 | · | ·
Cn1c(C2CCCCC2)nc2cc(N)ccc21 | 0 | -7 | -9 | -1 | 10 | · | ·
CN(C)CC/C=C1\c2cc(Cl)ccc2Sc2cc(F)c(F)cc21 | 2 | 3 | 26 | 5 | 36 | · | ·
O=C(N/N=C/c1cccc(O)c1)c1cc(-c2ccccc2)nc2ccccc12 | 5 | -2 | 4 | 12 | 4 | · | ·
O=C(CN1C(=O)c2ccccc2S1(=O)=O)c1ccc(O)c(O)c1 | -1 | 3 | -3 | -20 | 56* | 55* | 74*
O=c1cc(-c2ccccc2Cl)oc2cc(O)cc(O)c12 | 1 | 5 | 3 | 9 | 17 | · | ·
O=C(c1ccc(Cl)c(NC2=NC3CS(=O)(=O)CC3S2)c1)N1CCN(c2ccc(F)cc2)CC1 (configuration not stated) | 0 | -4 | -4 | 4 | 9 | · | ·
Cc1ccc(C2(C)NC(=O)N(CC(=O)NCCC3=CCCCC3)C2=O)cc1 (configuration not stated) | 0 | -2 | 1 | 20 | -6 | · | ·
CCOc1ccc(S(=O)(=O)NCc2ccccn2)cc1NC(=O)c1ccccc1F | 1 | 22 | 15 | 7 | 57* | 53* | 72*
O=[N+]([O-])CC(c1ccccc1)c1c[nH]c2ccccc12 (configuration not stated) | 2 | 1 | 4 | -4 | 34 | · | ·
CCc1ccc(CN(C)C(=O)CCc2nnc(COc3ccccc3)o2)cc1 | 4 | -3 | 4 | -4 | -21 | · | ·
CCNc1nc(NC(C)(C)C)nc(SCC(N)=O)n1 | 0 | 0 | 8 | -6 | 3 | · | ·
O=C(N/N=C/c1cccc([N+](=O)[O-])c1)c1cc(-c2ccc3c(c2)OCO3)n[nH]1 | 2 | 5 | -3 | -23 | 52* | 32 | ·
O=C(NCCc1ccccc1)C1CCC(Cn2c(=O)c3ccccc3n(Cc3cccc(Cl)c3)c2=O)CC1 (configuration not stated) | 0 | 12 | 14 | 3 | 54* | 0 | ·
OC(CNCCc1ccc(C(F)(F)F)cc1)COC(c1ccccc1)c1ccccc1 (configuration not stated) | 0 | -2 | 37 | 17 | 87* | 42* | 56*
Cc1cccc(N=c2oc3cc(O)ccc3cc2C(N)=O)c1 | 1 | 1 | 9 | 6 | 50* | -37 | ·
O=C1NC(=S)N/C1=C/c1ccc2c(c1)OCO2 | -2 | -3 | -1 | -1 | 80* | 50* | 91*

Source: PubChem BioAssay (Sanford-Burnham Center for Chemical Genomics)
